Assay: Toxicity liver stage against HepG2, at 10uM
Assay type: cell-based
Set-up: test concentration 10 uM, cell line HepG2-A16-CD81EGFP
Conditions: human, HepG2-A16-CD81EGFP cells; read-out: INHIBITION
Summary of the method: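 Uninfected HepG2-A16-CD81EGFP cells, 3 × 10^3 per well, 1536-well, plated on prespotted compound at 10 μM final, parasite-free screening media added to match infected plates; puromycin 10 μM positive, DMSO 0.5% negative; run in parallel with 48 h PbLuc assay at 37 °C, 5% CO2; viability by CellTiter-Glo luminescence, normalized to controls.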

Structure (SMILES)	cytotoxicity at 10 µM [%]
O=c1c2c(ncn1CCO)nc1n2CCC1	-11.3
COCCN(CC1CCCN(C2Cc3ccccc3C2)C1)C(=O)CSC (configuration not stated)	-1.66
Cc1ccccc1C(O)c1ccncc1 (configuration not stated)	-4.84
Cc1nnc(NCc2cccc(OCC3CCCO3)c2)c(C#N)c1C (configuration not stated)	-33.8
COCc1cc(CC2(NC3CCCCC3)COC2)no1	0.66
Cc1ccc(-c2noc(C(C)NS(C)(=O)=O)n2)cc1 (configuration not stated)	-9.24
CC(C)CCNC(=O)c1ccc2c(=O)n(-c3ccccc3)cnc2c1	-4.65
Cn1cc(NC(=O)CNC(=O)N2CCN(c3cccc(Cl)c3)CC2)cn1	2.93
O=C(COc1coc(CN2CCOCC2)cc1=O)Nc1ccc(Cl)cc1	-6.51
Cc1ccc(C)c(C(=O)NCC(c2cccn2C)N2CCCCCC2)c1 (configuration not stated)	5.64
O=C(NCC(F)(F)F)C1CN(C(=O)c2cnccn2)C1	2.24
c1cncc(COCC2CN(Cc3ccco3)Cc3ccnn3C2)c1 (configuration not stated)	-14.4
CO[C@H]1CCN(c2ccc(C)nn2)[C@H]1Cc1cnn(C)c1	-12.7
CSc1ncn(-c2nc(NC3CC3)nc(N(C)C)n2)n1	-6.75
CCOCCCNC(=O)c1nn(CC)cc1Br	1.77
Cc1nc(NCc2cccnc2)c2c(n1)c(C)nn2C	-3.42
CN(C)c1ccc(C2CCN(c3cnccn3)CC2)nc1	-11.2
O=C(c1cc(C2CC2)on1)N1C[C@H]2CC[C@](O)(c3ccc(F)cc3)[C@H]2C1	3.94
CN(C)Cc1cnc(C2CCN(C(=O)c3cc(F)cc(F)c3)C2)[nH]1 (configuration not stated)	2.5
Cn1c(=O)[nH]c(=O)c2c1nc1n2CC(c2ccc(Br)cc2)O1 (configuration not stated)	-1.41
CC(C)(C)NC(=O)N1CCC(NC(=O)Cc2cccnc2)CC1	0.355
Cc1ccc(C(=O)NS(=O)(=O)Cc2ccccc2)cc1S(C)(=O)=O	3.09
CS(=O)(=O)c1cc(NC(=O)COc2ccccc2F)cc(C(=O)O)c1	-9.24

Structure (SMILES)	cytotoxicity at 10 µM [%]
Cn1nnnc1SCC1(O)CCCCC1	1.06
COc1ccc(C(O)CNC(=O)Cn2ccc(=O)n(C)c2=O)cc1 (configuration not stated)	6.45
CCOc1cc(CNc2cc(-c3nc(C)no3)ccn2)ccc1OC	1.74
COCCNC(=O)c1ccc(NCc2c(C)noc2C)cc1Cl	0.678
CC(NC(=O)CSCC(N)=O)c1ccc(Oc2ccccc2)cc1 (configuration not stated)	2.98
Cc1cc(C(=O)NCC(O)c2ccc(Cl)s2)c(C)o1 (configuration not stated)	-6.82
O=C(Cc1ccccc1Br)NCC(=O)Nc1cn[nH]c1	7.44
CC(C(=O)NCc1ccco1)N1CCN(Cc2nccn2C)CC1 (configuration not stated)	7.73
CN(Cc1ccc(C(N)=O)cc1)c1ccc(C(F)(F)F)cn1	7.98
CCc1nc2n(n1)CC(Nc1ccnc(-c3ccccc3)n1)CC2 (configuration not stated)	-11.7
CC(O)(CNS(=O)(=O)Cc1ccon1)c1ccsc1 (configuration not stated)	2.76
CC(C)C(C)NC(=O)Nc1cccc2c1CCN(S(C)(=O)=O)C2 (configuration not stated)	-11.3
CC(=O)N1CCN(CCNS(=O)(=O)c2cccc(F)c2)CC1	6.99
CC(C)N(CC(N)=O)C(=O)c1cc(F)ccc1N1CCN(C)CC1	7.66
COc1ccc2cccc(CC(=O)NCCc3n[nH]c(=O)[nH]3)c2c1	-3.59
Cn1ccnc1SCC(=O)NCCC1CCCO1 (configuration not stated)	-2.49
O=C(c1c[nH]c2ncccc12)N(Cc1ccco1)C1CCCC1	2.07
CC(C)c1nnc(NC(=O)N2CCN(C)CC2c2ccccc2)s1 (configuration not stated)	-11.6
O=C(Nc1cccn(CC(F)(F)F)c1=O)c1ccc(F)cc1	14.3
CCn1c(C)cc(-c2csc(Cn3ccc(=O)[nH]c3=O)n2)c1C	10.2
N#CC(NC(=O)CCC1CCC1)c1cnn(-c2ccccc2)c1 (configuration not stated)	-2.65
CN(Cc1nnn(CC2CC2)n1)C(=O)c1ccccc1	0.889
Cc1nc(-c2ccc(Cl)s2)sc1C(=O)N(C)CC(N)=O	-7.08

Structure (SMILES)	cytotoxicity at 10 µM [%]
Cc1nc(S(=O)(=O)CCn2cccn2)n(CC2CCCO2)c1C (configuration not stated)	-4.34
COCC(O)CN(C)C(=O)NC1CCN(S(C)(=O)=O)CC1 (configuration not stated)	-0.778
c1cc(CN2CCCCC2)cc(NCc2cc[nH]n2)c1	-6.05
CC(=O)c1cccc(NC(=O)CN2CCCCC2C2OCCO2)c1 (configuration not stated)	-10.5
O=C(C1SCCc2sccc21)N1CCN(CCO)CC1 (configuration not stated)	-19.8
CCCn1nc2c(cc1=O)CN(Cc1nc(CCOC)no1)CC2	-2.7
CSc1ccc(NS(=O)(=O)c2cnn(C)c2)cn1	-4.69
CSCCC(=O)N1CCCC1c1ccsc1 (configuration not stated)	-20.3
CCCc1n[nH]c(C2CN(C(=O)CCCn3cccn3)CCO2)n1 (configuration not stated)	-7.87
C[C@H]1C[C@H]2CN(C(=O)CC3CC3)CC[C@H]2O1	-67.8
CCC1CN(C(=O)c2ccccc2N2CCOCC2)CCN1C(C)C (configuration not stated)	7.72
Cc1noc(CN2CC=C(c3cnn(C4CCS(=O)(=O)C4)c3)CC2)n1 (configuration not stated)	-0.89
CN(Cc1cc(C2CC2)on1)C(=O)CN1CC(c2ccccc2)CC1=O (configuration not stated)	-6.72
Cc1nccc(N2CCCC(c3nnc(Cn4ccnc4C)n3C)C2)n1 (configuration not stated)	-2.04
O=S1(=O)COCCN1CCOc1ccccc1	5.1
CCCn1cnnc1CN(C)C(=O)C1CCC(=O)N(C2CCCC2)C1 (configuration not stated)	2.95
CCn1ncnc1CN1CCc2[nH]cnc2C1CCc1ccccc1 (configuration not stated)	0.0189
COc1ccccc1N1CCN(C(=O)Cn2nc(C)c(C)c2C)C(C)C1 (configuration not stated)	2.96
COCCCN1CC2(CCC1=O)CCN(Cc1cc(C(C)C)no1)CC2	-2.1
O=C(O)CC1COCCN1C(=O)C1(c2ccc(Cl)cc2)CCC1 (configuration not stated)	-17.8
OCCC[C@@H]1CN(c2ncc(Cl)cc2Cl)CC[C@@H]1N1CCOCC1	4.24
CC(C)N1CCC(CC(=O)N(C)CC(=O)c2ccc(O)cc2)CC1	5.21
O=C1OCCN1CCNCC1(O)CCCN(CCC2CCCCC2)C1=O (configuration not stated)	-0.615

Structure (SMILES)	cytotoxicity at 10 µM [%]
COc1ccc(OC)c2c(C)cc(N(CCO)CCO)nc12	-114
CN1CCCN(C(C(=O)O)c2ccc3c(c2)OCO3)CC1 (configuration not stated)	1.83
COc1cccc2c1OCC(CNc1cc(N)nc(SC)n1)C2 (configuration not stated)	3.37
O=C(N1CCCC1)N1CCC(c2nccn2Cc2cscn2)CC1	4.8
NC1CCCCN(Cc2ccccc2CS(=O)(=O)c2ccccc2)C1 (configuration not stated)	-20.9
CCS(=O)(=O)CCNc1nc(C2CCCC2)nc2c1cnn2C	9.35
COc1ccc(OCc2nccc(-c3cc(C(=O)O)ccn3)n2)cc1	-4.81
CCCN1CCN(C(=O)c2cnc(C)nc2)[C@H]2CS(=O)(=O)C[C@H]21	0.0652
CCN1CCCC(c2c(-c3ccccc3)ncn2CC(N)=O)C1 (configuration not stated)	-15.4
c1cc(CNc2ccc(-c3nc(C4CC4)no3)cn2)no1	1.79
O=C(NC1CCCN(CCCc2ccccc2)C1)c1ccncc1 (configuration not stated)	0.524
Cc1cccc(N2CCN(CC(=O)N3CCCC(N(C)C)CC3)CC2)c1 (configuration not stated)	-3.73
Cc1nc(N)nc(C)c1CC(=O)N1CCC2(CC1)OCCCC2O (configuration not stated)	-1.8
COCCC1(C(=O)O)CCCN(CC(=O)NCCc2ccccc2)C1 (configuration not stated)	2.66
CCc1nnc(CN(C)c2nc(C3CCCC3)nc3c2cnn3C)o1	-11.3
COc1ccc(CN2CCC(O)CC2)c(OC)c1	-9.18
c1ccc(Cc2noc(CN3CCCC3Cn3cccn3)n2)cc1 (configuration not stated)	-2.57
CCC(O)CN1CCN(C(=O)c2cc3ccccc3n2CC)CC1 (configuration not stated)	-0.579
Cc1ncc2c(n1)CN(CC(=O)Nc1c(C)nn(C)c1C)CC2	-11.1
Cc1nc(CN(C)C2CCN(CC3CCOCC3)C2)no1 (configuration not stated)	-4.68
CC(=O)N1CCN(C(=O)c2cccc(OCc3cscn3)c2)CC1	-7.57
Cc1cc(C)c(CNC(=O)NCCC2CCCO2)c(=O)[nH]1 (configuration not stated)	-6.33
CCn1cnnc1CNC(=O)Cc1ccc2c(c1)OCCO2	-3.27

Structure (SMILES)	cytotoxicity at 10 µM [%]
CCc1n[nH]c(C2CN(C(=O)c3cnc(C)cn3)CCO2)n1 (configuration not stated)	-2.9
COC(=O)c1cccn1C1CCN(CCN2C(=O)CCC2=O)CC1	0.207
Cc1c(C(=O)N2CCCC(n3cncn3)C2)cnn1C (configuration not stated)	-9.84
Nc1nc(CN2CCOC(Cn3cccn3)C2)nc2ccccc12 (configuration not stated)	-20.4
CCCn1nc2c(cc1=O)CN(Cc1nnc(C3CC3)o1)CC2	2.11
Cc1nn(C)c(Cl)c1CNCc1ccc(OCC(N)=O)cc1	1.08
CCc1cccc(NS(=O)(=O)c2cc3c(c(C(=O)O)c2)OCCO3)c1	2.89
CC(NC(=O)NCCCN(C)S(C)(=O)=O)c1ccncc1 (configuration not stated)	-0.409
O=C(CCc1nccs1)N1CCN(c2cccnn2)CC1	-2.84
Cc1n[nH]c(C)c1NC(=O)CN1CCn2c(nnc2C(C)C)C1	-1.03
O=C(N[C@H]1CN[C@H]2CCCO[C@H]21)c1cscn1	-13.7
CCC(=O)N1C[C@@H](C(=O)NC)[C@H](c2ccnc(N3CCCC3)n2)C1	-1.21
Cn1cccc1CN1CCC2(CCCN(C(=O)c3cnccn3)C2)C1 (configuration not stated)	-6.36
c1ccc(Cn2cc3c(n2)C(COCC2CC2)OCC3)nc1 (configuration not stated)	-6.63
Cn1cccc1CN1CCC2(CC1)CN(c1ncccn1)CCO2	-4
c1cc(CN2CCC3(CC2)COC(COCC2CC2)C3)ccn1 (configuration not stated)	-0.443
Cc1ccccc1C(=O)N1C[C@@H]2COC[C@]2(COCc2cccnc2)C1	4.44
O=C(C1CCOC1)N1CCC2(CC1)COCCN(Cc1ccncc1)C2 (configuration not stated)	-86
Cn1cc(CN2CCn3c(CNC(=O)c4cccn4C)cnc3C2)cn1	-3.47
O=C(NC1CCC1)[C@H]1C[C@H]2CN(C(=O)Nc3ccc(F)cc3)C[C@@H]1O2	7.2

From ChEMBL document CHEMBL4513216, “Probing the Open Global Health Chemical Diversity Library for Multistage-Active Starting Points for Next-Generation Antimalarials” (ACS Infect Dis, 2020)
